Measured values as given in ChEMBL document CHEMBL1649328, “Assessment of pandemic and seasonal influenza A (H1N1) virus susceptibility to neuraminidase inhibitors in three enzyme activity inhibition assays” (Antimicrob Agents Chemother, 2010).

What was measured:
[1] = tested on: Influenza A virus; test: Ratio of IC50 for influenza A (A/Singapore/57/2009 (H1N1)) virus harboring neuraminidase H275Y mutant to IC50 for influenza A (A/Washington/29/2009 (H1N1)) virus expressing wild type enzyme by fetuin substrate based colorimetric assay; format: functional
In short: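 Colorimetric NA inhibition using a virus dilution that gave 0.4–0.8 OD549. Virus preincubated 1 h at 37°C with half-log inhibitor dilutions (0.03–1,000 nM final) in MES/CaCl2 pH 6.0 buffer. Fetuin (5.5 mg/ml final) then added for 18 h at 37°C. Released sialic acid detected by periodate oxidation and thiobarbituric acid, butanol extraction, read at 549 nm. IC50 curve-fitted, ≥2 experiments. Ratio is variant IC50 over wild-type reference IC50.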

[2] = tested on: Influenza A virus; test: Antiviral activity against influenza A (A/North Carolina/01/2009 (H1N1)) virus harboring neuraminidase H275Y mutant after 30 mins by NA-star substrate based chemiluminescent assay; format: functional, organism-based
In short: (§1)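 Titrated virus in NA-Star buffer (26 mM MES, 4 mM CaCl2, pH 6.0) was preincubated with ten half-log inhibitor dilutions (0.03–1,000 nM final) for 30 min at 37°C, then with substrate for 30 min at room temperature. Accelerator solution was added and luminescence read for 0.1 s. IC50 came from a Vmax·[1−x/(K+x)] fit, mean of ≥3 experiments.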

[3] = tested on: Influenza A virus; test: Antiviral activity against influenza A (A/Montana/02/2009 (H1N1)) virus harboring neuraminidase H275Y mutant after 30 mins by NA-star substrate based chemiluminescent assay; format: functional, organism-based; in short: as §1
[4] = tested on: Influenza A virus; test: Antiviral activity against influenza A (A/Washington/29/2009 (H1N1)) virus harboring neuraminidase H275Y mutant after 30 mins by NA-star substrate based chemiluminescent assay; format: functional, organism-based; in short: as §1
[5] = tested on: Influenza A virus; test: Antiviral activity against influenza A (A/North Carolina/01/2009 (H1N1)) virus harboring neuraminidase H275Y mutant after 30 mins by MUNANA substrate based fluorometric assay; format: functional, organism-based
In short: (§2)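 Fluorometric NA inhibition with MUNANA (100 μM final). Titrated virus in NA-Star buffer (26 mM MES, 4 mM CaCl2, pH 6.0) was preincubated with ten half-log inhibitor dilutions (0.03–1,000 nM final) for 30 min at 37°C, then with substrate for 30 min at 37°C. The reaction was stopped with 0.1 M glycine in 25% ethanol, pH 10.7, and 4-methylumbelliferone was read at ex 365/em 450 nm. IC50 came from a Vmax·[1−x/(K+x)] fit, mean of ≥3 experiments.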

[6] = tested on: Influenza A virus; test: Antiviral activity against influenza A (A/Montana/02/2009 (H1N1)) virus harboring neuraminidase H275Y mutant after 30 mins by MUNANA substrate based fluorometric assay; format: functional, organism-based; in short: as §2
[7] = tested on: Influenza A virus; test: Antiviral activity against influenza A (A/Hong Kong/2369/2009 (H1N1)) virus harboring neuraminidase H275Y mutant after 30 mins by MUNANA substrate based fluorometric assay; format: functional, organism-based; in short: as §2
[8] = tested on: Influenza A virus; test: Antiviral activity against influenza A (A/Montana/02/2009 (H1N1)) virus harboring neuraminidase H275Y mutant after 16 to 18 hrs by fetuin substrate based colorimetric assay; format: functional, organism-based
In short: (§3)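 Colorimetric NA inhibition with fetuin substrate. Virus was diluted in NA-Star buffer (26 mM MES, 4 mM CaCl2, pH 6.0) to give OD549 of 0.4–0.8 after 18 h. It was preincubated with ten half-log inhibitor dilutions (0.03–1,000 nM final) for 1 h at 37°C, then with fetuin (5.5 mg/ml final) for 16–18 h at 37°C. Released sialic acid was read at 549 nm after periodate/TBA reaction and butanol extraction. IC50 came from a Vmax·[1−x/(K+x)] fit, mean of ≥2 experiments.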

[9] = tested on: Influenza A virus; test: Antiviral activity against influenza A (A/Washington/29/2009 (H1N1)) virus harboring neuraminidase H275Y mutant after 16 to 18 hrs by fetuin substrate based colorimetric assay; format: functional, organism-based; in short: as §3
[10] = tested on: Influenza A virus; test: Antiviral activity against influenza A (A/Singapore/57/2009 (H1N1)) virus harboring neuraminidase H275Y mutant after 16 to 18 hrs by fetuin substrate based colorimetric assay; format: functional, organism-based; in short: as §3
[11] = tested on: Influenza A virus; test: Ratio of IC50 for influenza A (A/North Carolina/02/2009 (H1N1)) virus harboring neuraminidase H275Y mutant to IC50 for influenza A (A/Washington/10/2008 (H1N1)) virus expressing wild type enzyme expressing wild type enzyme by NA-star substrate based chemiluminescent assay; format: functional
[12] = tested on: Influenza A virus; test: Ratio of IC50 for influenza A (A/Singapore/91/2009 (H1N1)) virus harboring neuraminidase H275Y mutant to IC50 for influenza A (A/Washington/29/2009 (H1N1)) virus expressing wild type enzyme by NA-star substrate based chemiluminescent assay; format: functional
In short: (§4)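 Chemiluminescent NA inhibition in MES 26 mM/CaCl2 4 mM buffer, pH 6.0. […] Luminescence read for 0.1 s. IC50 from the fit y = Vmax·{1 − [x/(K + x)]}, mean of ≥3 experiments. Ratio is the H275Y variant IC50 over the pandemic wild-type reference IC50.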

[13] = tested on: Influenza A virus; test: Ratio of IC50 for influenza A (A/Hong Kong/2369/2009 (H1N1)) virus harboring neuraminidase H275Y mutant to IC50 for influenza A (A/Washington/29/2009 (H1N1)) virus expressing wild type enzyme by NA-star substrate based chemiluminescent assay; format: functional
[14] = tested on: Influenza A virus; test: Ratio of IC50 for influenza A (A/Singapore/57/2009 (H1N1)) virus harboring neuraminidase H275Y mutant to IC50 for influenza A (A/Washington/29/2009 (H1N1)) virus expressing wild type enzyme by NA-star substrate based chemiluminescent assay; format: functional; in short: as §4
[15] = tested on: Influenza A virus; test: Ratio of IC50 for influenza A (A/North Carolina/02/2009 (H1N1)) virus harboring neuraminidase H275Y mutant to IC50 for influenza A (A/Washington/10/2008 (H1N1)) virus expressing wild type enzyme by MUNANA substrate based fluorometric assay; format: functional
[16] = tested on: Influenza A virus; test: Ratio of IC50 for influenza A (A/New York/18/2009 (H1N1)) virus harboring neuraminidase H275Y mutant to IC50 for influenza A (A/Washington/10/2008 (H1N1)) virus expressing wild type enzyme by MUNANA substrate based fluorometric assay; format: functional
[17] = tested on: Influenza A virus; test: Ratio of IC50 for influenza A (A/Montana/02/2009 (H1N1)) virus harboring neuraminidase H275Y mutant to IC50 for influenza A (A/Washington/29/2009 (H1N1)) virus expressing wild type enzyme by MUNANA substrate based fluorometric assay; format: functional
[18] = tested on: Influenza A virus; test: Ratio of IC50 for influenza A (A/Washington/29/2009 (H1N1)) virus harboring neuraminidase H275Y mutant to IC50 for influenza A (A/Washington/29/2009 (H1N1)) virus expressing wild type enzyme by MUNANA substrate based fluorometric assay; format: functional
In short: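 Fluorometric NA inhibition in MES/CaCl2 buffer, pH 6.0. Virus preincubated 30 min at 37°C with ten half-log inhibitor dilutions (0.03–1,000 nM final), then MUNANA (100 μM final) added for 30 min at 37°C. Stopped with 0.1 M glycine in 25% ethanol, pH 10.7. Read at ex 365/em 450 nm. IC50 curve-fitted, mean of ≥3 experiments. Ratio is variant IC50 over wild-type reference IC50.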

| Compound | Ratio IC50 [1] | IC50 [2] [nM] | IC50 [3] [nM] | IC50 [4] [nM] | IC50 [5] [nM] | IC50 [6] [nM] | IC50 [7] [nM] | IC50 [8] [nM] | IC50 [9] [nM] | IC50 [10] [nM] | Ratio IC50 [11] | Ratio IC50 [12] | Ratio IC50 [13] | Ratio IC50 [14] | Ratio IC50 [15] | Ratio IC50 [16] | Ratio IC50 [17] | Ratio IC50 [18] |
| --- | --- | --- | --- | --- | --- | --- | --- | --- | --- | --- | --- | --- | --- | --- | --- | --- | --- | --- |
| CCC(CC)[C@H](NC(C)=O)[C@@H]1[C@H](O)[C@@H](C(=O)O)C[C@H]1NC(=N)N [PERAMIVIR ANHYDROUS] | 173 | 13.8 | 15 | 12.5 | 150 | 197 | 128 | 83.4 | 163 | 84.8 | 1 | 1 | 66 | 84 | 1 | 1 | 1095 | 751 |
| C/C=C\[C@@H]1C[C@H](C(=O)O)N[C@H]1[C@@H](NC(C)=O)[C@](C)(CCC)OC | 1 | 0.84 | 1 | 1.62 | 1.93 | 2.6 | 1.67 | 1.89 | 2.07 | 1.58 | 1 | 1 | 3 | 3 | 1 | 1 | 5 | 3 |
